For data set [1], the system named is MDA-MB-468. Put plainly: Cytotoxicity against human MDA-MB-468 cells after 48 hrs by SRB assay. The data set is classed as functional. The conditions noted are these: MDA-MB-468, 48 h. A digest of the protocol: (§1)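 Cancer lines grown in RPMI 1640 with 10% FBS and 2 mM L-glutamine; 184B5 and MCF10A grown in supplemented mammary epithelial basal medium. 5000–10,000 cells/well seeded, 24 h at 37 °C and 5% CO₂. Seven serially diluted concentrations added, final DMSO ≤0.1%, 48 h exposure. Fixed with 10% TCA (final) at 4 °C, stained with 0.4% SRB, solubilized in 10 mM Tris, A515–564. Growth % = (Ti−Tz)/(C−Tz)×100; GI50 from sigmoidal variable-slope fit; triplicates, ≥2 independent experiments.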

The test system of data set [2] is MDA-MB-231. Description: Cytotoxicity against human MDA-MB-231 cells after 48 hrs by SRB assay. In kind it is functional. Conditions: MDA-MB-231, 48 h. A digest of the protocol:
as §1

The subject of data set [3] is MCF7. Put plainly: Cytotoxicity against human MCF7 cells after 48 hrs by SRB assay. The data set is classed as functional. The conditions noted are these: MCF7, 48 h. Put shortly:
as §1

Data set [4] in a line: Cytotoxicity against human 184B5 cells after 48 hrs by SRB assay. The data set is classed as cell-based. Put shortly:
as §1

Data set [5] can be described thus: Cytotoxicity against human MCF10A cells after 48 hrs by SRB assay. The data set is classed as cell-based, MCF-10A. Put shortly: as §1
The subject of data set [6] is MCF7. Description: Cell cycle arrest in human MCF7 cells assessed as accumulation at G2/M phase at 20 uM after 24 hrs by flow cytometry (Rvb=12%). The data set is classed as functional. Put shortly:
(§2)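 MCF7 or MCF10A cells treated with compound at 20 or 40 µM for 24 h, with DMSO-treated negative control. 2.0 × 10⁶ cells pelleted and fixed in ice-cold 70% ethanol (30 min to overnight, −20 °C), then washed in PBS. Stained 30 min at 37 °C with 100 µg/mL PI, 100 µg/mL RNase A, 0.3% NP-40 and 0.1% sodium citrate. DNA content read by flow cytometry; G0/G1, S and G2/M fractions taken from DNA histograms.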

In data set [7] the test system is MCF-10A. Put plainly: Cell cycle arrest in human MCF10A cells assessed as accumulation at G2/M phase at 20 uM after 24 hrs by flow cytometry. The data set is classed as functional, cell-based. Put shortly: as §2
Data set [8] concerns MDA-MB-231. Description: Selectivity ratio of GI50 for human MCF10A cells to GI50 for human MDA-MB-231 cells. A digest of the protocol:
(§3)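 Ratio of non-cancer to cancer GI50, each from 48 h SRB growth assays (seven concentrations, sigmoidal variable-slope fit, triplicates in ≥2 independent experiments).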

Data set [9] relates to MCF-10A. Description: Cell cycle arrest in human MCF10A cells assessed as accumulation at S phase at 20 uM after 24 hrs by flow cytometry. The data set is classed as functional, cell-based. A digest of the protocol:
as §2

Data set [10] deals with MDA-MB-468. Put plainly: Selectivity ratio of GI50 for human 184B5 cells to GI50 for human MDA-MB-468 cells. Put shortly:
as §3

Data set [11] deals with MCF7. Put plainly: Cell cycle arrest in human MCF7 cells assessed as accumulation at S phase at 20 uM after 24 hrs by flow cytometry (Rvb=17%). In kind it is functional. A digest of the protocol:
as §2

Data set [12] concerns MCF7. Put plainly: Cell cycle arrest in human MCF7 cells assessed as accumulation at G2/M phase at 40 uM after 24 hrs by flow cytometry. In kind it is functional, cell-based. A digest of the protocol:
as §2

Active and inactive are the calls of the source. The rule behind the calls is not given here.

The source of these data is ChEMBL document CHEMBL1152647, “Hybrid pharmacophore design and synthesis of isatin-benzothiazole analogs for their anti-breast cancer activity” (Bioorg Med Chem, 2009).

For `O=C1C(=O)N(CN2CCCCC2)c2cccc(Br)c21`, the results for the GI50 in [1], in [2] and in data set [3] were 35.3 µM, 30.2 µM and 31.4 µM, respectively. For the same molecule, the GI50 at 48 h is 85.2 µM in [4] and 66.9 µM in data set [5].
The corresponding values for `O=C1C(=O)N(CN2CCOCC2)c2ccccc21` are 28.2 µM, 57.6 µM, 52.3 µM, 78.7 µM and 72.1 µM.
`CN(C)CN1C(=O)C(=O)c2c(Cl)cccc21`: the figures for the GI50 in data set [1], in [2] and in data set [3] were 107 µM, 138 µM and 87.8 µM, respectively. In addition, the 50% growth inhibitory concentration (GI50) at 48 h in data set [4] amounted to 130 µM; in data set [5] it was 82.3 µM.
The corresponding values for `Cc1ccc2nc(/N=C3\C(=O)N(CN4CCCCC4)c4cccc(Br)c43)sc2c1` are 24 µM, 38.2 µM, 39.1 µM, 85.2 µM and 18.4 µM.
Take `O=C1C(=O)N(CN2CCCCC2)c2ccccc21`: the 50% growth inhibitory concentration (GI50) in data set [1] was 24.1 µM; in data set [2] it was 38 µM; in [3], 41.2 µM. Further, the figures for the GI50 at 48 h in [4] and in [5] were 68 µM and 41.8 µM, respectively.
The corresponding values for `Cc1ccc2nc(/N=C3\C(=O)N(CN4CCCCC4)c4ccccc43)sc2c1` are 65.6 µM, 34.5 µM, 37.8 µM, 34.9 µM and 38.9 µM.
Regarding `Cc1ccc2nc(/N=C3\C(=O)N(CN(c4ccccc4)c4ccccc4)c4cccc(Br)c43)sc2c1`, the GI50 in data set [1] was 82.3 µM; in [2], 75.1 µM; in data set [3], 30.2 µM. Besides, the GI50 at 48 h was 70.2 µM in data set [4] and 67.9 µM in [5].
The corresponding values for `CCN(CC)CN1C(=O)C(=O)c2c(Cl)cccc21` are 28.3 µM, 44.5 µM, 34 µM, 22.5 µM and 35 µM.
In the case of `Cc1ccc2nc(/N=C3\C(=O)N(CN(c4ccccc4)c4ccccc4)c4ccccc43)sc2c1`, the concentration for 50% growth inhibition (GI50) in data set [1] was 17.7 µM; in [2] it was 34.1 µM; in data set [3], 39.1 µM. Further, the GI50 at 48 h in [4] was determined as 27.2 µM; in data set [5] it was 34 µM.
For `Cc1ccc2nc(/N=C3\C(=O)N(CN(C)C)c4cccc(Cl)c43)sc2c1`, the figures for the GI50 in data set [1], in data set [2] and in [3] were 28.1 µM, 10.9 µM and 20.7 µM, respectively. For the same molecule, the figures for the GI50 at 48 h in data set [4] and in data set [5] were 5.77 µM and 7.02 µM, respectively.
Turning to `CCN(CC)CN1C(=O)C(=O)c2c(Br)cccc21`, the Activity in data set [6] was 38%; in [11], 8%. Moreover, the outcome in data set [7] and in data set [9] was inactive. The RatioGI50 in data set [8] came to 5.6; in data set [10], 14.7. The GI50 in [1] came out at 11.7 µM; in [2], 20.2 µM; in [3], 20.2 µM. Further, the GI50 at 48 h was found to be 172 µM in data set [4] and 113 µM in [5].
Take `CCN(CC)CN1C(=O)/C(=N\c2nc3ccc(C)cc3s2)c2c(Br)cccc21`: the GI50 came out at 43.1 µM in [1], 28.7 µM in data set [2] and 30.2 µM in [3]. In addition, the GI50 at 48 h worked out at 34.3 µM in data set [4] and 16.1 µM in [5].
The matching figures for `O=C1C(=O)N(CN(c2ccccc2)c2ccccc2)c2cccc(Br)c21`: 63.2 µM, 51.1 µM, 110 µM, 98.5 µM and 85.8 µM.
For `CCN(CC)CN1C(=O)C(=O)c2ccccc21`, the GI50 turned out to be 35.9 µM in data set [1], 60.6 µM in data set [2] and 44.1 µM in data set [3]. Further, the GI50 at 48 h in data set [4] stood at 41.7 µM; in data set [5], 73.6 µM.
The corresponding values for `O=C1C(=O)N(CN2CCOCC2)c2cccc(Cl)c21` are 61.5 µM, 61.5 µM, 29.2 µM, 79.8 µM and 78.5 µM.
The matching figures for `Cc1ccc2nc(/N=C3\C(=O)N(CN(C)C)c4ccccc43)sc2c1`: 35.5 µM, 19.2 µM, 29.2 µM, 15.6 µM and 13.4 µM.
For `CN(C)CN1C(=O)C(=O)c2ccccc21`, the GI50 amounted to 50.1 µM in data set [1], 65.6 µM in data set [2] and 40.5 µM in data set [3]. The figures for the GI50 at 48 h in data set [4] and in data set [5] were 73.7 µM and 150 µM, respectively.
For the molecule `O=C1C(=O)N(CN2CCOCC2)c2cccc(Br)c21`, the GI50 in [1] amounted to 54 µM; in data set [2] it was 29.7 µM; in data set [3] it was 65.6 µM. The GI50 at 48 h in [4] stood at 79.5 µM; in data set [5], 82.3 µM.
For the molecule `O=C1C(=O)N(CN2CCCCC2)c2cccc(Cl)c21`, the GI50 in data set [1] was 82.8 µM; in [2], 26.5 µM; in data set [3], 51.2 µM. For the same molecule, the GI50 at 48 h in [4] is 93.7 µM; in [5], 70.7 µM.
The corresponding values for `CCN(CC)CN1C(=O)/C(=N\c2nc3ccc(C)cc3s2)c2ccccc21` are 63.5 µM, 32.7 µM, 74.8 µM, 27.5 µM and 20.4 µM.
For the molecule `Cc1ccc2nc(/N=C3\C(=O)N(CN4CCOCC4)c4ccccc43)sc2c1`, the result in [6], in data set [7], in [9] and in [11] was inactive. For the same molecule, the GI50 in [1] turned out to be 17.6 µM; in data set [2], 19.8 µM; in data set [3], 14.6 µM. Further, the result in data set [12] was Active. The GI50 at 48 h in [4] was found to be 30.6 µM; in data set [5], 38.5 µM.
Take `Cc1ccc2nc(/N=C3\C(=O)N(CN4CCOCC4)c4cccc(Cl)c43)sc2c1`: the GI50 amounted to 24 µM in [1], 37.1 µM in data set [2] and 21.5 µM in [3]. The GI50 at 48 h was 63.5 µM in data set [4] and 62.3 µM in data set [5].
For `Cc1ccc2nc(/N=C3\C(=O)N(CN4CCOCC4)c4cccc(Br)c43)sc2c1`, the GI50 in data set [1] is 24.8 µM; in [2] it was 94.6 µM; in data set [3], 12 µM. The GI50 at 48 h in data set [4] was 29.9 µM; in data set [5] it was 33.2 µM.
As for `Cc1ccc2nc(/N=C3\C(=O)N(CN(C)C)c4cccc(Br)c43)sc2c1`, the GI50 in [1] is 27.4 µM; in data set [2], 49 µM; in data set [3], 17.9 µM. The GI50 at 48 h in [4] worked out at 74.8 µM; in data set [5] it was 21.8 µM.
The matching figures for `CCN(CC)CN1C(=O)/C(=N\c2nc3ccc(C)cc3s2)c2c(Cl)cccc21`: 27.3 µM, 20.4 µM, 19.2 µM, 87.8 µM and 43.9 µM.
Turning to `CCN(CC)CCCC(C)Nc1ccnc2cc(Cl)ccc12` (stereo not drawn) [CHLOROQUINE], the values for the GI50 at 48 h in [4] and in data set [5] were 76.1 µM and 81.3 µM, respectively.
As to `Cc1ccc2nc(/N=C3\C(=O)N(CN(c4ccccc4)c4ccccc4)c4cccc(Cl)c43)sc2c1`, the GI50 in [1] was 85 µM; in data set [2], 54 µM; in data set [3], 24.3 µM. Further, the GI50 at 48 h in [4] was determined as 67.8 µM; in [5], 70 µM.
As for `Cc1ccc2nc(/N=C3\C(=O)N(CN4CCCCC4)c4cccc(Cl)c43)sc2c1`, the results for the GI50 in data set [1], in data set [2] and in data set [3] were 19.8 µM, 55.8 µM and 30.9 µM, respectively. In addition, the values for the GI50 at 48 h in data set [4] and in data set [5] were 82.3 µM and 30.2 µM, respectively.
In the case of `CN(C)CN1C(=O)C(=O)c2c(Br)cccc21`, the values for the GI50 in [1], in data set [2] and in [3] were 49 µM, 93.7 µM and 57.6 µM, respectively. The figures for the GI50 at 48 h in data set [4] and in data set [5] were 77.9 µM and 67.8 µM, respectively.
The corresponding values for `O=C1C(=O)N(CN(c2ccccc2)c2ccccc2)c2ccccc21` are 21.5 µM, 24.8 µM, 23.7 µM, 33.7 µM and 73 µM.
The matching figures for `O=C1C(=O)N(CN(c2ccccc2)c2ccccc2)c2cccc(Cl)c21`: 14.3 µM, 31.4 µM, 29.7 µM, 96.8 µM and 77.2 µM.
